PubChem BioAssay
Activity calls are given as the source filed them.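 How the source made its calls, unless noted: active means GFP response above 150% of the DMSO level; inconclusive means fewer than 70 events counted for a yeast strain; inactive means the rest.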

Experiments:
[1] = hit retest on RPL19A-GFP reporter strain – cell-based, S. cerevisiae, flow cytometry, cherry picks, mother/daughter gates, confirmation (AID 2270;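 active means GFP response below 50% of the DMSO control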); conditions: 3 h, at 10 µM, stronger effect = lower value, 100 = same GFP as DMSO wells
[2] = yeast TOR pathway reporter LAP4-GFP change – cell-based, cherry picks, flow cytometry, mother/daughter gates, confirmation (AID 2271;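 active means GFP response above 150% of the DMSO control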;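 further: ratio of sample to DMSO plate mean so 100% equals DMSO level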); conditions: S. cerevisiae LAP4-GFP strain, 3 h, at 10 µM, stronger effect = higher value, 100 means same as DMSO control
In short: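 System: GFP-fusion yeast strain; Incubation: compound exposure 3 h at 30 °C, end-over-end rotation; Measured by: GFP by flow cytometry; Read-out: median GFP fluorescence as percent of plate-mean DMSO wells; Medium: synthetic complete (SC) yeast growth medium; Compound: single test-compound dose, 10 µM final; Benchmarks: DMSO-only negative wells, rapamycin 400 ng/mL positive wells.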

[3] = TOR pathway reporter MEP2-GFP, retest of hits – S. cerevisiae, flow cytometry GFP, cherry picks, confirmation (AID 2272;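 active means GFP response above 150% of the DMSO control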;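 further: ratio of well signal to plate DMSO mean so 100% equals DMSO level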); conditions: S. cerevisiae MEP2-GFP strain, 3 h, at 10 µM, stronger effect = higher value
[4] = yeast AGP1-GFP fluorescence change, single-dose – cell-based, flow cytometry, S. cerevisiae, cherry picks, confirmation (AID 2273);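 further: median GFP channel fluorescence over the whole cell population gate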; conditions: S. cerevisiae AGP1-GFP strain, 3 h, at 10 µM
[5] = TOR pathway CIT2 reporter hit retest – S. cerevisiae, GFP fusion, cherry picks, mother/daughter gates, confirmation (AID 2274); conditions: S. cerevisiae CIT2-GFP strain, flow cytometry, 3 h, at 10 µM, stronger effect = higher value
[6] = measured here: daughter cell gate
[7] = measured here: mother cell gate
[8] = measured here: daughter cell gate response
[9] = measured here: mother cell gate response

Structure (SMILES)	GFP response vs DMSO [1]	GFP response vs DMSO [1, 6] [%]	GFP response vs DMSO [1, 7] [%]	GFP response relative to DMSO [2]	GFP response relative to DMSO [2, 8] [%]	GFP response relative to DMSO [2, 9] [%]	GFP response vs DMSO [3]	GFP response, % of DMSO [4]	GFP response, % of DMSO [5]	GFP response, % of DMSO [5, 6] [%]	GFP response, % of DMSO [5, 7] [%]
Cc1cc(NCCCN2CCOCC2)n2nc(C)c(-c3ccccc3)c2n1	95.8% (inactive)	94.7	94.4	100% (inactive)	97.5	100	99.3% (inactive)	100% (inactive)	101% (inactive)	101	100
COc1ccc(-c2csc(NC(=O)CSc3nc(C)nc4sc(C(=O)O)c(C)c34)n2)cc1	100% (inactive)	99	100	85.4% (inactive)	87.9	89	102% (inactive)	104% (inactive)	102% (inactive)	99.7	103
COc1ccc(/C=C2\Sc3ccc(C(=O)N4CCc5ccccc5C4)cc3N(C)C2=O)cc1	98.4% (inactive)	97.4	99.5	99.2% (inactive)	99.2	98.3	102% (inactive)	102% (inactive)	99.7% (inactive)	99.1	98.5
O=C1c2ccsc2SCCN1Cc1cccc(Cl)c1	95.4% (inactive)	92.6	95.8	108% (inactive)	104	110	98.3% (inactive)	98.7% (inactive)	99.7% (inactive)	99.1	101
O=C(Cc1ccc(Cl)cc1)Nc1ccc(Br)cn1	103% (inactive)	100	103	108% (inactive)	106	111	118% (inactive)	113% (inactive)	105% (inactive)	112	99.3
COc1cccc(/C=N/Nc2nc(-c3cccnc3)nc3ccccc23)c1	94.7% (inactive)	93.3	93.5	104% (inactive)	101	106	106% (inactive)	101% (inactive)	103% (inactive)	103	100
CCOc1ccc(NC2=C(Cl)C(=O)N(Cc3ccccc3)C2=O)cc1	98.2% (inactive)	98.3	100	102% (inactive)	96.5	102	99.5% (inactive)	95.8% (inactive)	96.4% (inactive)	98.3	94.5
COc1ccc(-c2nnc(NC(=O)c3ccc([N+](=O)[O-])o3)o2)c(OC)c1	101% (inactive)	100	101	95.4% (inactive)	92.8	96.1	100% (inactive)	98% (inactive)	105% (inactive)	105	103
Fc1ccccc1-c1nc(NCCCN2CCOCC2)c2ccccc2n1	94.4% (inactive)	93.6	95.6	101% (inactive)	99.2	98.3	96.2% (inactive)	98.5% (inactive)	96.9% (inactive)	97.2	97.3
CCOC(=O)Cc1csc(NC(=O)COc2ccc(N(C)S(=O)(=O)c3cccs3)cc2)n1	95% (inactive)	94.9	92	102% (inactive)	101	98.3	105% (inactive)	96.6% (inactive)	95.5% (inactive)	97.2	95
CCn1c(=O)c(C(=O)NC(C)C)c(O)c2ccccc21	101% (inactive)	98.7	101	101% (inactive)	100	101	100% (inactive)	97.8% (inactive)	103% (inactive)	99.7	103
COc1ccc(OC)c(C2C(C(=O)Nc3nc4ccccc4s3)=C(C)NC3=C2C(=O)CCC3)c1 (configuration not stated)	102% (inactive)	78.4	78.4	102% (inactive)	86.4	82.9	109% (inactive)	103% (inactive)	103% (inactive)	85	83.7
Cc1ccc(-c2nc(NC(=O)c3nn(C)cc3[N+](=O)[O-])sc2C)cc1	100% (inactive)	97.3	101	98.7% (inactive)	97.2	101	102% (inactive)	101% (inactive)	96.5% (inactive)	91.5	97.7
CSC1=NC(=O)/C(=C/c2ccc(SC)cc2)S1	95.1% (inactive)	78	92.5	138% (inactive)	115	134	110% (inactive)	107% (inactive)	75% (inactive)	78.1	70.3
Cc1ccc(N2C(=O)C3C4C=CC(CNC(=S)Nc5ccc(Cl)cc5)(O4)C3C2=O)cc1 (configuration not stated)	102% (inactive)	101	100	101% (inactive)	103	102	102% (inactive)	102% (inactive)	99.1% (inactive)	98.1	97.7
COc1cc(NC(=O)c2cccc(C)c2)ccc1NC(=O)c1cc2ccccc2o1	102% (inactive)	103	102	103% (inactive)	102	103	99% (inactive)	104% (inactive)	103% (inactive)	106	103
CC(C)NC(=O)c1ccccc1-c1nc(-c2ccccc2Cl)no1	97.2% (inactive)	96.7	98	107% (inactive)	103	108	97.8% (inactive)	98.5% (inactive)	91.3% (inactive)	93.2	90.2
Nc1ccccc1NC(=O)c1ccccc1	101% (inactive)	103	99.8	98.9% (inactive)	96	99.5	106% (inactive)	98.4% (inactive)	101% (inactive)	103	103
CCNc1nc(-c2ccc(Cl)cc2)cs1	101% (inactive)	100	101	93.8% (inactive)	97.2	96.2	102% (inactive)	97.8% (inactive)	104% (inactive)	101	106
Fc1ccc(/C=N/Nc2nc(-c3cccnc3)nc3ccccc23)cc1	94.5% (inactive)	92.5	95	107% (inactive)	105	111	102% (inactive)	94.6% (inactive)	93.9% (inactive)	96.5	91.2
CCOC(=O)c1c(C)[nH]c(C)c1C(=O)COC(=O)c1cc2ccccc2cc1O	96.2% (inactive)	97.3	94.8	106% (inactive)	104	109	103% (inactive)	103% (inactive)	98.4% (inactive)	96.8	96.7
N#Cc1cc([N+](=O)[O-])c(-n2nnc3ccccc32)c([N+](=O)[O-])c1	92.8% (inactive)	94.7	88.8	172% (active)	149	184	90.5% (inactive)	98.2% (inactive)	100% (inactive)	99.2	93.2
Cc1cc(NCCN2CCOCC2)n2nc(C)c(-c3ccc(Cl)cc3)c2n1	97.1% (inactive)	97	95.8	106% (inactive)	101	109	108% (inactive)	98.4% (inactive)	100% (inactive)	99.3	99.3
CCc1nnc(NC(=O)CSc2nnc(C3CCCCC3)n2-c2cccc(Cl)c2)s1	98.2% (inactive)	98.5	98.6	100% (inactive)	99.3	99.5	102% (inactive)	101% (inactive)	101% (inactive)	102	100
CCCc1nnc(N2C(=O)c3cccc4cccc(c34)C2=O)s1	103% (inactive)	103	102	115% (inactive)	104	113	103% (inactive)	108% (inactive)	113% (inactive)	106	115
CC(=O)Nc1c(-c2ccc(F)cc2)nc2ccccn12	97.6% (inactive)	99	95.8	106% (inactive)	110	108	116% (inactive)	106% (inactive)	110% (inactive)	114	108
O=C(Nc1cccc(Cl)c1N1CCCC1)c1ccc([N+](=O)[O-])o1	99.2% (inactive)	96.4	95.8	99.2% (inactive)	92.8	96.1	100% (inactive)	97.6% (inactive)	99.7% (inactive)	99.1	91.4
